ChEMBL document CHEMBL1123845 (J Med Chem, 1987)
Activity calls are given as the source filed them. No cut-off for these calls is given here.

Target: T1, Polyunsaturated fatty acid 5-lipoxygenase (Rattus norvegicus) (UniProt P12527)
T1 sequence (whole entry): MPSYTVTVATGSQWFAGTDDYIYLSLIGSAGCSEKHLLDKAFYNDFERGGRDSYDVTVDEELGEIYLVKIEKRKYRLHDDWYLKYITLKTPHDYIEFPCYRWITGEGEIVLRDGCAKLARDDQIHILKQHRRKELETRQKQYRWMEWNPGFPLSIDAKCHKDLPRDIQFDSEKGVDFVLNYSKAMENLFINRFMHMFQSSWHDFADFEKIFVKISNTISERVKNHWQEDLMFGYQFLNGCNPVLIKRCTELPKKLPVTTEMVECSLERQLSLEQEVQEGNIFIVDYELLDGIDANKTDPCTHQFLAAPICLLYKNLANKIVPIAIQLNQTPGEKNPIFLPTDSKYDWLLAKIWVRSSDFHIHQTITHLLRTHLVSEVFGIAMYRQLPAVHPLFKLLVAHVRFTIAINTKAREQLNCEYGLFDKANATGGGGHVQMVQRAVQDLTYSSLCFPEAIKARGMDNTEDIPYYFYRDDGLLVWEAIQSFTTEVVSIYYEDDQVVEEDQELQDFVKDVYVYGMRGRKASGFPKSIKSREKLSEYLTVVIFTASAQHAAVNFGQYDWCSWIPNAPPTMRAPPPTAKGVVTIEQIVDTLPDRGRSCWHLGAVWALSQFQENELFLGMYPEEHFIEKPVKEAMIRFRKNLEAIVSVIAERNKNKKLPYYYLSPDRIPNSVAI
Experiment: Compound was evaluated for the inhibition of rat basophilic leukemia-1 (RBL-1) 5-Lipoxygenase at 33 uM
Format: cell-based
In short: (§1)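 Enzyme source: 20000g supernatant of sonicated RBL-1 cells (1.5 × 10⁶ cell equivalents) in pH 6.8 BES/PIPES buffer with EDTA, CaCl₂ and NaCl. Compound or 2% DMSO vehicle preincubated 20 min at 37 °C. Reaction started with 66 μM arachidonic acid carrying [¹⁴C] tracer and run 5 min. Acid stop, ether extraction, then TLC. [¹⁴C]5-HETE counted and corrected by [³H]-5-HETE recovery.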

Compound	inhibition [%]
CCCCCC1/C=C/C#CCCCCCCCCCC(=O)O1 (stereo not given)	16

Target: T1, Polyunsaturated fatty acid 5-lipoxygenase (Rattus norvegicus)
Experiment: (§2) Compound was evaluated for the inhibition of rat basophilic leukemia-1 (RBL-1) 5-Lipoxygenase at 100 uM; NS = no significant activity
Format: cell-based
In short: as §1

Compound	inhibition
CCCCC[C@H](O)CCCCCCCCCCCCCC(=O)O	inactive
CCCCCC(O)/C=C/C#CCCCCC(=O)O (stereo not given)	inactive
CCCCCC(O)/C=C/C#CCCCCCC(=O)O (stereo not given)	inactive
O=C(O)CCCCCCCCCC#C/C=C/C(O)CCCCC(=O)O (stereo not given)	inactive

Target: T2, Polyunsaturated fatty acid 5-lipoxygenase (Rattus norvegicus, UniProt P12527)
T2 sequence (P12527 whole entry): T1 sequence (whole entry)
Experiment: Inhibition of rat basophilic leukemia-1 (RBL-1) 5-lipoxygenase
Format: cell-based
In short: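 Enzyme source: 20000g supernatant of sonicated RBL-1 cells (1.5 × 10⁶ cell equivalents) in pH 6.8 BES/PIPES buffer with EDTA, CaCl₂ and NaCl. Compound or 2% DMSO vehicle preincubated 20 min at 37 °C. Acid stop, ether extraction, then TLC. [¹⁴C]5-HETE counted and corrected by [³H]-5-HETE recovery.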

Compound	IC50 [µM]
CCCCC[C@H](O)/C=C/C=C\C/C=C\C/C=C\CCCC(=O)O [ICOMUCRET]	7.3
O=C(O)CCCCCCCCCC#C/C=C/C(O)CC1CCCC1 (stereo not given)	82
CCCCCC(O)/C=C/C#CCCCCCCCCCC(=O)O (stereo not given)	66
CCCCC/C=C\C/C=C\C/C=C\C=C\C(O)CCCC(=O)O (stereo not given)	77
CCCCC[C@@H](/C=C/C=C\C/C=C\C/C=C\CCCC(=O)O)OO	3.4
CCCCC[C@H](O)/C=C/C=C\C/C=C\C=C\C(O)CCCC(=O)O (stereo not given in full)	270
CCCCCCC(O)/C=C/C#CCCCCCCCCCC(=O)O (stereo not given)	32
CCCCCC(O)/C=C\C=C\CCCCCCCCCC(=O)O (stereo not given)	58
CCCCC[C@H](O)/C=C/C=C\CCCCCCCC(=O)O	82
CCCCC[C@H](O)/C=C/C=C\C/C=C/CCCCC(=O)O	29
CCCC(O)/C=C/C=C/CCCCCCCCCC(=O)O (stereo not given)	160
CCCCCC(O)/C=C/C=C\CCCCCCCCCC(=O)O (stereo not given)	35
CCCCC/C=C\C/C=C\C/C=C\C=C\C1CCCC(=O)O1 (stereo not given)	23
CCCC(O)/C=C/C#CCCCCCCCCCC(=O)O (stereo not given)	260
CCCCC[C@H](O)/C=C\C=C/C/C=C\CCCCCCC(=O)O	77
CCCCCC(O)/C=C/C#CCCCCCCCCC(=O)O (stereo not given)	73
CCCCC[C@H](O)/C=C/C=C\C/C=C\C/C=C\CCCCCC(=O)OC	6.5
CCCCCC(O)C#CC#CCCCCCCCCCC(=O)O (stereo not given)	27
CCCCC[C@H](O)/C=C/C=C\C/C=C\C/C=C\CCCC(=O)OC	64
CCCCC[C@H](O)/C=C/C=C\CCCCCCCCCC(=O)O	26
O=C(O)CCCCCCCCC/C=C/C=C/C(O)CC1CCCC1 (stereo not given)	61
CCCCC[C@@H](/C=C/C=C\C/C=C\C/C=C\CCCC(=O)O)OC(C)=O	17
CCCCC[C@@H](/C=C/C=C\C/C=C\C/C=C\CCCC(=O)OC)OC(C)=O	7.2
CCCCC[C@H](O)/C=C/C=C\C/C=C\C=C\C1CCCC(=O)O1 (stereo not given in full)	25
CCCCCC(=O)/C=C/C=C\C/C=C\C/C=C\CCCC(=O)O	26
CCCCCC(=O)/C=C/C=C\CCCCCCCCCC(=O)O	55
CCCCCC(/C=C/C=C\CCCCCCCCCC(=O)O)OC(C)=O (stereo not given)	76
CCCCC[C@H](O)/C=C/C=C\C/C=C\C/C=C\CCCCCC(=O)O	62

Target: T1, Polyunsaturated fatty acid 5-lipoxygenase (Rattus norvegicus)
Experiment: Compound was evaluated for the inhibition of rat basophilic leukemia-1 (RBL-1) 5-Lipoxygenase at 300 uM
Format: cell-based
In short: as §1

Compound	inhibition [%]
CCCC(O)/C=C/C#CCCCCCCCCC(=O)O (stereo not given)	46
CCCCC[C@H](O)/C=C/C=C\CCCCCCCCCC(=O)OC	34
CCCCC[C@H](O)/C=C/C=C\CCCCCCCC(=O)OC	34

Target: T1, Polyunsaturated fatty acid 5-lipoxygenase (Rattus norvegicus)
Experiment: Compound was evaluated for the inhibition of rat basophilic leukemia-1 (RBL-1) 5-Lipoxygenase at 75 uM
Format: cell-based
In short: as §1

Compound	inhibition [%]
CCCCCC(O)CC/C=C\CCCCCCCCCC(=O)O (stereo not given)	36

Target: T1, Polyunsaturated fatty acid 5-lipoxygenase (Rattus norvegicus)
Experiment: Compound was evaluated for the inhibition of rat basophilic leukemia-1 (RBL-1) 5-Lipoxygenase at 40 uM
Format: cell-based
In short: as §1

Compound	inhibition [%]
CCCCCCC(O)/C=C/C=C/CCCCCCCCCC(=O)O (stereo not given)	49

Target: T1, Polyunsaturated fatty acid 5-lipoxygenase (Rattus norvegicus)
Experiment: Inhibition of rat basophilic leukemia-1 (RBL-1) 5-Lipoxygenase at 100 uM
Format: cell-based
In short: as §1

Compound	inhibition [%]
CCCCCC(O)/C=C/C=C/CCCCCC(=O)O (stereo not given)	17
CCCCCC/C=C/C#CCCCCCCCCCC(=O)O	48
CCCCCC(O)C#C/C=C/CCCCCCCCCC(=O)O (stereo not given)	30
O=C(O)CCCCCCCCC/C=C\C=C\C(O)CCCCCO (stereo not given)	46
CCCCCC(O)c1cccc(OCCCCCCCC(=O)O)c1 (stereo not given)	23
COC(=O)CCCCC(O)/C=C/C#CCCCCCCCCCC(=O)O (stereo not given)	22
COC(=O)CCCCC(O)/C=C/C=C/CCCCCCCCCC(=O)O (stereo not given)	31
CCCCCC(O)/C=C/C#CCCCCCCC(=O)O (stereo not given)	18
CCCCCC(O)/C=C\C=C/CCCCCCCCCC(=O)O (stereo not given)	44
CCCCCC/C=C/C=C\CCCCCCCCCC(=O)O	16
CCCCCC(O)/C=C/C#CCCCCCCCC(=O)O (stereo not given)	24
CCCCCC(/C=C/C#CCCCCCCCCCC(=O)O)OC(C)=O (stereo not given)	40
CCCCCC1/C=C/C=C\CCCCCCCCCC(=O)O1 (stereo not given)	42
CCCCCC(O)/C=C/C=C/CCCCCCCCC(=O)O (stereo not given)	39

Target: T1, Polyunsaturated fatty acid 5-lipoxygenase (Rattus norvegicus)
Experiment: Compound was evaluated for the inhibition of rat basophilic leukemia-1 (RBL-1) 5-Lipoxygenase at 10 uM
Format: cell-based
In short: as §1

Compound	inhibition [%]
CCCCCC(O)/C=C/C=C/CCCCCCC(=O)O (stereo not given)	24

Target: T1, Polyunsaturated fatty acid 5-lipoxygenase (Rattus norvegicus)
Experiment: Compound was evaluated for the inhibition of rat basophilic leukemia-1 (RBL-1) 5-Lipoxygenase at 30 uM
Format: cell-based
In short: as §1

Compound	inhibition [%]
CCCCCC(O)/C=C/C=C/CCCCCCCCCC(=O)O (stereo not given)	33
CCCCCC(O)/C=C/C#CCCCCCCCCCCC(=O)O (stereo not given)	24
CCCCCC/C=C/C#CCCCCCCCCC(=O)O	33
CCCCCC(O)/C=C/C#CCCCCCCCCCC(=O)N(CC)CC (stereo not given)	49
CCCCC[C@H](O)/C=C/C=C\CCCCCCCCCC(=O)N(CC)CC	39
CCCCCC(O)/C=C/C=C/CCCCCCCCCCC(=O)O (stereo not given)	41

Target: T2, Polyunsaturated fatty acid 5-lipoxygenase
Experiment: as §2
Format: cell-based
In short: as §1

Compound	IC50
CCCCCC(O)/C=C/C=C/CCCCC(=O)O (stereo not given)	Not Active
